Most compounds without a hit are left out; they make up all but 3.8% or so of the library.
KCNQ1 inh: human KCNQ1 channel inhibition | B-score at 10 µM | P51787 | CHO-K1 KCNQ1, FluxOR thallium flux fluorescence; hits give high values | 310,000 compounds, 1.3% hits;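 active means compounds whose thallium flux B-score, printed positive for inhibition, exceeds three library SD while starting fluorescence stays within three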;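 further: channel opened by potassium depolarization with thallium stimulus after 20 min compound exposure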
KCNK3 block: human KCNK3 channel inhibition, primary screen; O14649; CHO-KCNK3 thallium flux, FluxOR fluorescence; hits give low values; 340,000 compounds, 0.84% hits; AID 602410; B-score at 10 µM;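 active means B-score under library mean minus 4 SD, starting fluorescence ratio at most library mean plus 5 SD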;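 further: more negative B-score means stronger inhibition of thallium flux through KCNK3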
hERG rescue: shields human hERG channel from block by proarrhythmic agents; Q12809; CHO-hERG, FluxOR thallium flux, dofetilide IC70 present; activation (rescue from dofetilide block), less the hit threshold, % at 10 µM; 310,000 compounds, 0.51% hits;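 active means activation above the mean of controls blocked by dofetilide plus 5 SD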;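 further: thallium influx through hERG after potassium depolarization seen as dye fluorescence rise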
Kir21 block: Kir2.1 (mouse) channel inhibition; P35561; HEK293-Kir2.1, FluxOR thallium flux fluorescence; hits give low values; B-score at 10 µM; 310,000 compounds, 0.85% hits;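 active means fluorescence ratio B-score at or below minus 3 SD of library scores, with starting-brightness B-score within 2 SD, cut at about -4.2 in these data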;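 further: channel flux triggered by added potassium and thallium sulfate stimulus; B-score of peak minus minimum fluorescence over baseline after thallium stimulus; more negative B-score means stronger Kir2.1 block with less thallium influx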
KCNK9 block: human KCNK9 channel inhibition. HEK293 KCNK9, FluxOR thallium flux fluorescence; hits give low values. B-score at 10 µM. 310,000 compounds, 1.2% hits. AID 488922;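 active means ratio B-score over 3 SD below the library mean, with starting fluorescence within 5 SD of its mean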;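 further: negative B-score means less thallium flux so channel inhibition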
KCNQ1 act: human KCNQ1 channel potentiation or activation; P51787; CHO-K1 KCNQ1, thallium flux FluxOR fluorescence; hits give high values; 310,000 compounds, 0.35% hits; B-score at 10 µM;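 active means fluorescence ratio B-score, a plate-corrected score, at least three library SD, with initial intensity B-score within 5 SD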
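Schedule – 37 °C overnight plating, 90-min dark dye load, 20-min compound pretreatment · System – stable KCNQ1 CHO-K1 line · Probe or stimulus – thallium- and potassium-containing depolarizing buffer · Measured by – kinetic FluxOR fluorescence, 10 s baseline plus 110 s post-stimulus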
* marks the source's active call; other numbers are inactive results; i = inactive; x = no result given.

SMILES	KCNQ1 inh	KCNK3 block	hERG rescue	Kir21 block	KCNK9 block	KCNQ1 act
COc1cccc(C(=O)NNC(=O)C(=O)Nc2ccc(OC)cc2OC)c1	i	i	12*	0.86	i	19*
COc1ccccc1C(=O)NCCC(=O)N1CC=C(c2ccccc2)CC1	i	i	-8	-4.5*	i	i
CSc1nc(-c2ccc(C)cc2)[nH]c1S(=O)(=O)c1ccccc1	i	i	-5	-1.6	i	i
CC(C)CC(=O)/C(=C\c1ccc(Cl)cc1Cl)n1cncn1	i	i	-24	-8.2*	i	i
CN1CCN(C(CNC(=O)C(=O)NC2CCCCC2)c2ccc(F)cc2)CC1 (stereo not drawn)	i	i	-14	-1.6	i	i
CSc1ccc2c(c1)C(N1CCN(C)CC1)Cc1ccccc1S2 (stereo not drawn)	i	i	-25	-7.9*	i	i
Cc1onc(-c2ccccc2Cl)c1C(=O)Nc1nnc(-c2ccc(Br)cc2)s1	8*	i	-11	-0.28	i	i
C[C@H]1[C@@H](c2ccccc2)Oc2ccc(Cl)cc2S(=O)(=O)N1Cc1ccc(F)cc1F	x	i	x	x	x	x
Cn1c(C(=O)N2CCCC(C(=O)NCc3cccs3)C2)cc2sccc21 (stereo not drawn)	i	i	6.0*	2	i	i
Cc1c(Cc2ccccc2)sc(/N=C/c2c(O)ccc3ccccc23)c1C(N)=O	7*	i	-9	-1.4	i	i
C=CCn1c(=O)c(C(=O)Nc2ccc(C)cn2)c(O)c2ccccc21	i	i	-5	0.45	i	i
COCCOC(=O)/C(=C\c1cc(C(C)(C)C)c(O)c(C(C)(C)C)c1)C(C)=O	i	i	-12	-5.4*	i	i
C=C(C)C(=O)OCC(O)COc1ccc(C(C)(C)c2ccc(OCC(O)COC(=O)C(=C)C)cc2)cc1 (stereo not drawn)	9*	-12*	-19	0.17	i	i
CCN(CC(=O)NCC(=O)Nc1ccc(Br)cc1C)Cc1ccccc1	i	i	-4	0.14	i	i
CC(=O)c1cccc(S(=O)(=O)Nc2cccnc2)c1	i	i	-3	-2.1	i	i
S=c1[nH]c2ccc(Cl)cc2[nH]1	i	i	-9	1.2	i	i
CCOc1ccccc1CNC(=O)C1CCN(c2nn3c(=O)cc(C)nc3s2)CC1	i	i	-8	0.01	i	i
Cc1cc(C)c(OCCCCN2CCC(C)CC2)c(Br)c1	i	i	-10	-5.5*	i	i
Cc1ccc2nc3c(c(Nc4ccc5c(c4)OCCO5)c2c1)CCC3	i	i	-24	-5.6*	i	i
COCCN1C(=O)N[C@@H](CCc2ccccc2)[C@H](C(=O)OC)[C@H]1C	i	i	-4	0.14	i	i
N#Cc1nc(Cc2cccc3ccccc23)oc1NCCCN1CCOCC1	i	i	-1	-6*	i	i
O=C(Nc1nccs1)c1cc(-c2ccccc2)nc2ccccc12	i	i	-14	0.83	-6.7*	i
CN(C)CC/C=C1/c2cc(F)ccc2CSc2ccc(F)cc21	i	i	-11	-2.4	i	i
CCC(=O)N1CCN(c2ccccc2NC(=O)c2cccs2)CC1	i	i	-8	-1.3	i	i
CCOc1ccc(N2Nc3n[nH]c(N)c3N2)cc1	i	i	37*	0.01	i	i
Cc1ccc(C(C)NC(=O)c2cccs2)cc1C (stereo not drawn)	i	i	5.2*	-0.29	i	i
CC(C)(C)c1cc(C(=O)NNC(=O)Nc2ccccc2)n(Cc2ccccc2)n1	i	i	-8	1.3	i	i
c1ccc(C[C@H]2CN=C(Nc3ccccc3)N2CCCC2CCCC2)cc1	i	i	-20	-5.6*	i	i
CCCn1c(SCC(=O)c2cc(C)n(-c3cc(C)on3)c2C)n[nH]c1=O	x	i	x	x	x	x

Bioassay records: PubChem, Johns Hopkins Ion Channel Center
